Source: ChEMBL document CHEMBL1275449, “Potent in vitro antifungal activities of naturally occurring acetylenic acids” (Antimicrob Agents Chemother, 2008)
≈ marks a conversion by molar mass, not a printed value. Calls of active or inactive are those of the source. The rule behind the calls is not given here.

How the values were obtained:
Candida tropicalis [1] = test: Antifungal activity against Candida tropicalis ATCC 750 after 48 hrs by CLSI method; assay type: functional, organism-based; conditions: ATCC 750, 48 h
Procedure, shortened: (§1)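 Yeast suspensions made from 3-5 colonies off 24-72 h SD agar plates in saline. They were diluted by OD630 standard curve in RPMI 1640 (0.2% dextrose, 0.03% glutamine, 0.165 M MOPS, pH 7.0) to 1.5 × 10³ CFU/ml. Twofold dilutions (11 concentrations, 20% DMSO-saline) run in duplicate. OD530 read before and after 35°C, 48 h. Line values are top test concentrations; no-growth endpoints give MIC/MFC.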

[2] = test system: Trichophyton mentagrophytes; test: Antifungal activity against Trichophyton mentagrophytes ATCC 9533 by CLSI method; assay type: functional, organism-based
Procedure, shortened: (§2)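 Growth scraped from 1- to 6-week-old potato dextrose slants and filtered through Miracloth. Diluted in 5% Alamar blue-RPMI 1640 (MOPS pH 7.0) to 2.7 × 10⁴ CFU/ml. Eleven twofold dilutions in duplicate. Fluorescence at 544 nm excitation/590 nm emission read before and after 35°C, 5 days. IC50 fitted from percent growth. MIC taken as no detectable growth; MFC from clear or blue wells plated on PD agar.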

Trichophyton rubrum [3] = test: Antifungal activity against Trichophyton rubrum ATCC MYA-4438 at 68.3 uM after 5 days by CLSI method; assay type: functional, organism-based
Pichia kudriavzevii [4] = test: Antifungal activity against Candida krusei ATCC 6258 at 68.3 uM after 48 hrs by CLSI method; assay type: functional, organism-based; procedure, shortened: as §1
Candida parapsilosis [5] = test: Antifungal activity against Candida parapsilosis ATCC 22019 at 68.3 uM after 48 hrs by CLSI method; assay type: functional, organism-based; procedure, shortened: as §1
Candida albicans [6] = test: Antifungal activity against Candida albicans ATCC 90028 after 48 hrs by CLSI method; assay type: functional, organism-based; conditions: ATCC 90028, 48 h
Procedure, shortened: (§3)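 CLSI broth microdilution. Colonies from 24–72 h SD agar suspended in saline and sized by OD630 standard curve. Inoculum 1.5 × 10³ CFU/ml (final) in RPMI 1640 (0.2% dextrose, 0.03% glutamine, 0.165 M MOPS, pH 7.0). Twofold dilutions (11 levels) from 20% DMSO-saline, in duplicate. 35°C for 48 h, OD530 read before and after. IC50 fitted from % growth. MIC: no detectable growth. MFC: subculture onto SD agar.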

Candida albicans [7] = test: Antifungal activity against Candida albicans ATCC 32354 after 48 hrs by CLSI method; assay type: functional, organism-based; conditions: ATCC 32354, 48 h; procedure, shortened: as §3
Aspergillus fumigatus [8] = test: Antifungal activity against Aspergillus fumigatus ATCC 90906 after 48 h by CLSI method; conditions: ATCC 90906, 48 h
Candida albicans [9] = test: Antifungal activity against Fluconazole resistant Candida albicans isolate 1 at 68.3 uM after 48 hrs by CLSI method; assay type: functional, organism-based
Procedure, shortened: (§4)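 Candida in CLSI broth microdilution. Saline colony suspension set to 1.5 × 10³ CFU/ml (final) in MOPS-buffered RPMI 1640, pH 7.0. Test agent given as twofold serial dilutions in 20% DMSO-saline, duplicate wells. 35°C for 48 h. Growth read as OD530 before and after incubation. Percent inhibition scored at the highest test concentration.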

[10] = test system: Trichophyton mentagrophytes; test: Antifungal activity against Trichophyton mentagrophytes ATCC MYA-4439 by CLSI method; assay type: functional, organism-based; procedure, shortened: as §2
Aspergillus niger [11] = test: Antifungal activity against Aspergillus niger ATCC 16404 after 48 h by CLSI method; conditions: ATCC 16404, 48 h
Candida albicans [12] = test: Antifungal activity against Candida albicans ATCC 60193 after 48 hrs by CLSI method; assay type: functional, organism-based; conditions: ATCC 60193, 48 h; procedure, shortened: as §3
Aspergillus fumigatus [13] = test: Antifungal activity against Aspergillus fumigatus ATCC 204305 at 68.3 uM after 48 hrs by CLSI method; assay type: functional, organism-based
Candida albicans [14] = test: Antifungal activity against Fluconazole resistant Candida albicans clinical isolate 1 after 48 hrs by CLSI method; assay type: functional, organism-based; procedure, shortened: as §3
Candida albicans [15] = test: Antifungal activity against Candida albicans ATCC 90028 at 68.3 uM after 48 hrs by CLSI method; assay type: functional, organism-based
Procedure, shortened: (§5)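 Candida inocula came from 24–72-h SD agar colonies suspended in saline. They were diluted by OD630 standard curve into RPMI 1640 (0.2% dextrose, 0.03% glutamine, 0.165 M MOPS, pH 7.0) to 1.5 × 10³ CFU/ml. Compounds were run as 11 twofold dilutions in 20% DMSO-saline, in duplicate, at 35°C for 48 h, with OD530 read before and after. Percent growth at the top concentration, IC50, MIC, and MFC (SD agar plating) were derived.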

Aspergillus flavus = test: Antifungal activity against Aspergillus flavus ATCC 204304 after 48 h by CLSI method; conditions: ATCC 204304, 48 h
Aspergillus fumigatus [16] = test: Antifungal activity against Aspergillus fumigatus ATCC 90906 at 68.3 uM after 48 hrs by CLSI method; assay type: functional, organism-based
Cryptococcus neoformans [17] = test: Antifungal activity against Cryptococcus neoformans ATCC 90113 after 72 hrs by CLSI method; assay type: functional, organism-based; conditions: ATCC 90113, 72 h
Procedure, shortened: (§6)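 SD broth replaced RPMI because growth in RPMI was poor; other CLSI conditions were kept. Inoculum was 1.5 × 10³ CFU/ml from colonies on SD agar, checked by plating. Twofold serial dilutions (11 concentrations) in 20% DMSO-saline were tested in duplicate. OD530 was read before and after incubation at 35°C for 72 h. Percent growth gave IC50; the MIC is the lowest concentration with no detectable growth.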

Pichia kudriavzevii [18] = test: Antifungal activity against Candida krusei ATCC 6258 after 48 hrs by CLSI method; assay type: functional, organism-based; conditions: ATCC 6258, 48 h; procedure, shortened: as §5
Trichophyton rubrum [19] = test: Antifungal activity against Trichophyton rubrum ATCC MYA-4438 by CLSI method; assay type: functional, organism-based; procedure, shortened: as §2
Candida albicans [20] = test: Antifungal activity against Candida albicans ATCC 200955 at 68.3 uM after 48 hrs by CLSI method; assay type: functional, organism-based; procedure, shortened: as §5
Candida albicans [21] = test: Antifungal activity against Fluconazole resistant Candida albicans clinical isolate 17 after 48 hrs by CLSI method; assay type: functional, organism-based; procedure, shortened: as §3
Candida albicans [22] = test: Antifungal activity against Candida albicans ATCC 32354 at 68.3 uM after 48 hrs by CLSI method; assay type: functional, organism-based; procedure, shortened: as §5
Candida albicans [23] = test: Antifungal activity against Candida albicans ATCC 14053 after 48 hrs by CLSI method; assay type: functional, organism-based; conditions: ATCC 14053, 48 h; procedure, shortened: as §3
Cryptococcus neoformans [24] = test: Antifungal activity against Cryptococcus neoformans ATCC 66031 after 72 hrs by CLSI method; assay type: functional, organism-based; conditions: ATCC 66031, 72 h; procedure, shortened: as §6
Trichophyton rubrum [25] = test: Antifungal activity against Trichophyton rubrum ATCC 10218 by CLSI method; assay type: functional, organism-based; procedure, shortened: as §2
Candida albicans [26] = test: Antifungal activity against Candida albicans ATCC 14053 at 68.3 uM after 48 hrs by CLSI method; assay type: functional, organism-based
Candida albicans [27] = test: Antifungal activity against Candida albicans ATCC 200955 after 48 hrs by CLSI method; assay type: functional, organism-based; conditions: ATCC 200955, 48 h; procedure, shortened: as §3
Nakaseomyces glabratus = test: Antifungal activity against Candida glabrata ATCC 90030 at 68.3 uM after 48 hrs by CLSI method; assay type: functional, organism-based; procedure, shortened: as §5
Candida albicans [28] = test: Antifungal activity against Candida albicans ATCC 60193 at 68.3 uM after 48 hrs by CLSI method; assay type: functional, organism-based; procedure, shortened: as §5
Aspergillus niger [29] = test: Antifungal activity against Aspergillus niger ATCC 16404 at 68.3 uM after 48 hrs by CLSI method; assay type: functional, organism-based
Aspergillus fumigatus [30] = test: Antifungal activity against Aspergillus fumigatus ATCC 204305 after 48 h by CLSI method; conditions: ATCC 204305, 48 h
Candida albicans [31] = test: Antifungal activity against Fluconazole resistant Candida albicans isolate 17 at 68.3 uM after 48 hrs by CLSI method; assay type: functional, organism-based; procedure, shortened: as §4
Candida tropicalis [32] = test: Antifungal activity against Candida tropicalis ATCC 750 at 68.3 uM after 48 hrs by CLSI method; assay type: functional, organism-based; procedure, shortened: as §1
Candida parapsilosis [33] = test: Antifungal activity against Candida parapsilosis ATCC 22019 after 48 hrs by CLSI method; assay type: functional, organism-based; conditions: Lodderomyces parapsilosis, ATCC 22019, 48 h; procedure, shortened: as §1

Q: What does the source list for `CN(C/C=C/C#CC(C)(C)C)Cc1cccc2ccccc12` [TERBINAFINE]?
A: IC50 (Candida tropicalis [1]): 45.4 µM; IC50 [2]: < 0.02 µM; MFC [2]: 0.27 µM (≈ 0.0787 µg/mL); MIC [2]: 0.05 µM (≈ 0.0146 µg/mL); Activity (Trichophyton rubrum [3]): inactive; Activity (Pichia kudriavzevii [4]): inactive; Activity (Candida parapsilosis [5]): inactive; IC50 (Candida albicans [6]): 10.8 µM; IC50 (Candida albicans [7]): 2.6 µM; IC50 (Aspergillus fumigatus [8]): 1 µM; MIC (Aspergillus fumigatus [8]): 4.3 µM (≈ 1.25 µg/mL); Activity (Candida albicans [9]): inactive; IC50 [10]: < 0.02 µM; MFC [10]: 0.27 µM (≈ 0.0787 µg/mL); MIC [10]: 0.17 µM (≈ 0.0495 µg/mL); IC50 (Aspergillus niger [11]): 0.7 µM; MIC (Aspergillus niger [11]): 2.1 µM (≈ 0.612 µg/mL); IC50 (Candida albicans [12]): 5.3 µM; Activity (Aspergillus fumigatus [13]): inactive; IC50 (Candida albicans [14]): 11.2 µM; Activity (Candida albicans [15]): inactive; IC50 (Aspergillus flavus): 0.3 µM; MFC (Aspergillus flavus): 8.6 µM (≈ 2.51 µg/mL); MIC (Aspergillus flavus): 2.1 µM (≈ 0.612 µg/mL); Activity (Aspergillus fumigatus [16]): inactive; IC50 (Cryptococcus neoformans [17]): 0.5 µM; MFC (Cryptococcus neoformans [17]): 1.1 µM (≈ 0.321 µg/mL); MIC (Cryptococcus neoformans [17]): 1.1 µM (≈ 0.321 µg/mL); IC50 (Pichia kudriavzevii [18]): > 68.3 µM; IC50 (Trichophyton rubrum [19]): 4.2 µM; MIC (Trichophyton rubrum [19]): 21.4 µM (≈ 6.24 µg/mL); Activity (Candida albicans [20]): inactive; IC50 (Candida albicans [21]): > 68.3 µM; Activity (Candida albicans [22]): inactive; IC50 (Candida albicans [23]): 13.7 µM; IC50 (Cryptococcus neoformans [24]): 0.4 µM; MFC (Cryptococcus neoformans [24]): 8.6 µM (≈ 2.51 µg/mL); MIC (Cryptococcus neoformans [24]): 4.3 µM (≈ 1.25 µg/mL); IC50 (Trichophyton rubrum [25]): < 0.02 µM; MFC (Trichophyton rubrum [25]): 0.13 µM (≈ 0.0379 µg/mL); MIC (Trichophyton rubrum [25]): 0.1 µM (≈ 0.0291 µg/mL); Activity (Candida albicans [26]): inactive; IC50 (Candida albicans [27]): 3.1 µM; MIC (Candida albicans [27]): 51.5 µM (≈ 15 µg/mL); Activity (Nakaseomyces glabratus): inactive; Activity (Candida albicans [28]): inactive; Activity (Aspergillus niger [29]): inactive; IC50 (Aspergillus fumigatus [30]): 1.1 µM; MIC (Aspergillus fumigatus [30]): 4.3 µM (≈ 1.25 µg/mL); Activity (Candida albicans [31]): inactive; Activity (Candida tropicalis [32]): inactive; IC50 (Candida parapsilosis [33]): 0.4 µM; MIC (Candida parapsilosis [33]): 42.9 µM (≈ 12.5 µg/mL)
